Assay outcomes: PubChem, several laboratories
MPTP block: inhibitors of mitochondrial permeability transition pore; isolated mouse mitochondria, Ca2+ swelling absorbance, 30 min; inhibition, % at 10 µM; 360,000 tested, 1.4% active; AID 602449;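 active means inhibition of 50% or more, scaled per plate between neutral and stimulator controls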;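 further: 0% = DMSO wells given calcium and 100% = 1 mM EGTA wells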
Lipid droplet: modulators of hepatic lipid droplet formation; AML12 mouse hepatocytes, oleate lipid droplets, BODIPY imaging; inhibition, % at 6.5 µM; 240,000 tested, 0.4% active; AID 1656;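 active means lipid droplet intensity inhibited by at least 50%, with more than 500 cells counted; inconclusive means wells with under 300 cells, treated as cytotoxic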
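Material: mouse AML12 hepatocyte cell line, fixed after treatment; Timing: compound with oleate, overnight; Technique: high-content imaging of BODIPY-stained droplets and DAPI nuclei; Probe or stimulus: oleate, 100 µM final; Dosing: compound at 6.5 µM only.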
T cruzi inh: blocks replication of Trypanosoma cruzi; 300,000 tested, 1.4% active; T. cruzi beta-gal in NIH3T3, luminescence, 90 h; inhibition, % (concentration not given with the values);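 active means mean inhibition across valid replicates above about 55%, limit read from the data; inconclusive means mean below that limit but half or more replicates reach it; inactive means mean below it, under half of replicates reach it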;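 further: signal also drops with host cell toxicity which is not excluded here; 0% = plate median of DMSO wells and 100% = zero luminescence signal; higher percent means less beta-gal luminescence so fewer parasites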
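assay system = mouse NIH/3T3 fibroblasts infected with β-gal-expressing T. cruzi Tulahuen C4 | input = 5,000 NIH/3T3 host cells per well | buffer or medium = DMEM plus 2% FBS | timing = 3 h host attachment, then at least 90 h co-culture | measured by = GalScreen luminescence, 60 min | evaluation = luminescence reflecting intracellular parasite burden, expressed as percent inhibition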
DTT redox prof: compounds producing H2O2 with reducing agent – biochemical, NIH compound library profiling, artefact control for MLSCN library redox annotation, primary screen; DTT-dependent redox cycling H2O2, phenol red/HRP absorbance; 100% = 100 µM peroxide control, 0% = buffer; activation, % at 10 µM; 200,000 tested, 0.03% active;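 active means activation of at least 50% relative to the plate's high and low controls in the primary single-dose screen; inactive means activation below 50%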;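 further: compound incubated with DTT at 0.8 mM final as the reducing agent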
Lmaj promast: inhibitors of Leishmania major promastigote growth; Leishmania major promastigotes, resazurin fluorescence viability; inhibition, % at 10 µM; 200,000 tested, 9% active; in the data active means inhibition above about 50%;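 further: promastigotes grown with compound for 44 hours at 28 °C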
L major 1uM: inhibitors of Leishmania major promastigote growth, repeat at 1 uM; shares compounds with Lmaj promast; L. major promastigote growth, resazurin fluorescence, 48 h; inhibition, % at 1 µM; 1,100 tested, 13% active;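 active means inhibition above about 50% in both repeat tests, limit read from the data; inconclusive means one repeat under the set limit, the other over it; inactive means both repeats under the set limit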
Starred values were filed as active, the others as inactive; ? = inconclusive; · = no result given; ! = not confirmed by another sample. The sample as a whole holds a higher share of hits than the screen did.

SMILES	MPTP block	Lipid droplet	T cruzi inh	DTT redox prof	Lmaj promast	L major 1uM
O=C(C1=C[C@H](c2ccc(Br)cc2)C[C@H](OCCCCO)O1)N1CCN(Cc2ccc3c(c2)OCO3)CC1	0	-10	65*	2	84*	-12
Cc1ccc(S(=O)(=O)c2c(C)nn(-c3ccccc3)c2OC(=O)c2ccc(Br)o2)cc1	-1	39	·	0	53*	-21
NC(=O)CC(NC(=O)c1ccccc1)c1ccc(NCCc2ccc(Cl)cc2)c([N+](=O)[O-])c1 (stereo unspecified)	0	42	-19	·	·	·
Nc1ccccc1Nc1ccccc1	2	·	27	2	99*	-16
COc1ccccc1Oc1cc(C#N)c(C#N)cc1-n1nnc2ccccc21	-2	·	50	-1	98*	-2
COc1cccc(C2=CC(c3cccs3)n3nnnc3N2)c1 (stereo unspecified)	0	-9	-2	1	17	·
COc1ccc(C(=O)c2[nH]c(N)c(C(=O)NCCc3c[nH]c4ccccc34)c2-c2ccc(C(F)(F)F)cc2)cc1	2	·	·	·	·	·
O=C1/C(=C/c2ccc(O)cc2)SC(=S)N1Cc1cccnc1	32	-3	10	0	60*	-13
Cc1ccc(-n2cc(CN(C)CCc3cn[nH]c3)c(-c3cccc(C)c3)n2)cc1	0	-46	29	-1	65*	-14
O=C(Cc1ccc(S(=O)(=O)N2CCOCC2)s1)OCc1ccc(Cl)cc1	-2	·	·	·	·	·
COc1ccc(-c2cn[nH]c2-c2ccc(O)cc2O)cc1	0	-2	0	·	·	·
O=C(CSC1=NCCN1)NC12CC3CC(CC(C3)C1)C2	0	·	9	1	100*	-5
COCC1CCN(Cc2nc(-c3cccs3)no2)C1 (stereo unspecified)	1	-2	4	-1	1	·
Cn1nc(C(F)(F)F)c(CO)c1Sc1ccc(F)cc1	1	-32	-3	0	-8	·
Cc1ccc(NC(=S)NC(NC(=O)c2ccco2)C(Cl)(Cl)Cl)cc1 (stereo unspecified)	-2	-2	3	0	83*	-6
Cc1cccc(-n2c3nc(=O)[nH]c(=O)c-3cc3cc([N+](=O)[O-])ccc32)c1	0	1	9	0	95*	15
Cc1ccc(NC(=O)CN2CCOCC2)cc1	-2	·	-10	·	·	·
CC(C)(C)c1ccc(-c2nc(C=O)c3ccccn23)cc1	2	·	-12	-9	63*	2
O=C(NCc1ccco1)c1nc2nc(-c3cccs3)cc(C(F)(F)F)n2n1	0	·	9	3	4	·
COc1ccc(/C=N/N2CCN(Cc3ccc(C)cc3)CC2)cc1Br	2	0	27	·	·	·
O=C(O)c1ccc(/C=N/Nc2nc3ccccc3[nH]2)cc1	0	-5	3	·	·	·
O=C(NCCCN1CCCC1=O)c1c(O)nc2sccn2c1=O	1	·	-7	·	·	·
O=C(NN1C(=O)C2C3c4ccccc4C(c4ccccc43)C2C1=O)C1CC1 (stereo unspecified)	-2	-4	-7	0	-5	·
CCc1nc(C)cn1S(=O)(=O)c1cc(C)c(OC)cc1C	0	·	-4	-1	33	·
CCOC(=O)[C@]12CCCC=C1N(Cc1ccc(Cl)cc1Cl)C(=O)[C@H](CC(=O)N1CCSCC1)C2	0	·	·	·	·	·
SMILES	MPTP block	Lipid droplet	T cruzi inh	DTT redox prof	Lmaj promast	L major 1uM
Cc1[nH]c2ccccc2c(=O)c1CN1CCCCC1	-2	0	-5	0	-2	·
CCOc1ccc(C2=Nc3ccccc3C(c3ccc(N4CCOCC4)cc3)=NN2)cc1	6	·	22	-3	63*	-2
CN(Cc1cnn(C)c1)C(=O)C1CCCCC1C(=O)O (stereo unspecified)	-1	-2	·	0	54*	-12
O=C1c2ccccc2CCCC12N=NCC2c1cccc2ccccc12 (stereo unspecified)	3	·	?	-9	53*	7
COc1ccc(OC)c(NC(=S)N2CCN(C(=O)C3CCCO3)CC2)c1 (stereo unspecified)	0	5	-2	·	·	·
C=CCSC(=C(C#N)C#N)c1cc2c([nH]1)CCCC2	8	-5	-13	0	100*	30
COCCCn1c(=S)[nH]c2sc3c(c2c1=O)CCCS3	0	-3	-13	-2	16	·
CC(=O)Nc1ccc(C2=NN(c3ccccc3)C(c3cccs3)C2)cc1 (stereo unspecified)	0	-3	17	-1	66*	-5
Clc1ccc(Nc2ccc(-n3ccnc3)nn2)cc1Cl	-5	·	13	-4	51*	-3
COc1ccc2cc3[n+](cc2c1OC)CCc1cc2c(cc1-3)OCO2	0	-5	52	0	100*	76*
CCC(/C=C1\Sc2ccc(OC)cc2N1CCO)=C\c1sc2ccc(OC)cc2[n+]1CCO	24	-2	·	0	100*	100*
Cc1ccc2nc3cc([N+](=O)[O-])cc([N+](=O)[O-])c3cc2c1	2	-32	·	-1	101*	100*
O=C1N=C(N2C=CC(=C3C=CNC=C3)C=C2)/C(=C/N=NC(=O)c2ccccc2)S1	0	3	-6	·	·	·
N#CC1=C(N)SC(N)=C(C#N)C1c1c(Cl)cccc1Cl	6	·	·	0	9	·
CCOC(=O)/C(=C/c1c(C)n(C)c2ccc([N+](=O)[O-])cc12)C(C)=O	2	-2	-25	0	83*	22
CC(C)(C)OC(=O)N1CCc2onc(-c3ccc(Cl)cc3)c2C1=O	0	·	·	·	·	·
O=C1CCCc2c1cc(-c1ccccc1)n2-c1ccc(O)cc1	3	3	16	0	53*	-22
Nc1nn(-c2ccccc2)c(N)c1N=Nc1ccc2c(c1)OCO2	-8	0	21	1	87*	79*
O=C(c1ccc(Cn2c(=O)[nH]c3ccccc3c2=O)cc1)N1CCN(c2ccccc2)CC1	1	·	12	0	94*	14
Cc1cc(C)c(C(=O)CSC2=NC(N)=C(C#N)C3(CCCCC3)C2C(N)=O)cc1C (stereo unspecified)	-2	-5	15	0	64*	-15
Cc1[nH]c(=O)[nH]c(=O)c1S(=O)(=O)Nc1ccc(Oc2ccccc2)cc1	-2	·	-1	2	-14	·
CCOC(=O)Cc1cc(-c2ccc(F)cc2)nc2ccc3ccccc3c12	2	-7	25	1	68*	7
CCn1cc(C(=O)OCc2ccc(F)cc2)c(=O)c2ccc(C)nc21	-1	-5	19	3	50*	-2
CCOC(=O)c1c(NC(=O)CSc2nnc(-c3c[nH]c4ccccc34)n2CCOC)sc2c1CCCC2	0	-29	33	0	72*	-11
